Consider 23 compounds from ChEMBL document CHEMBL2177027, “Exploring the directionality of 5-substitutions in a new series of 5-alkylaminopyrazolo[4,3-e]1,2,4-triazolo[1,5-c]pyrimidine as a strategy to design novel human a(3) adenosine receptor antagonists” (J Med Chem, 2012).

The term Ki denotes a dissociation constant, usually derived from enzyme kinetics or from competition with a known ligand.

For one experiment, the target named is Adenosine receptor A2a (Homo sapiens, UniProt P29274). As to the kind of experiment: Displacement of [3H]NECA from human adenosine A2A receptor expressed in CHO cell membrane. It counts as cell membranes. In a few lines: (§1)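 CHO cells stably transfected with the human receptor subtype. Membranes were prepared by a 1000g spin to clear fragments and nuclei, then pelleted from the supernatant at 100 000g. Pellet was resuspended in the respective binding buffer, frozen in liquid nitrogen and stored until radioligand competition binding.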
Chain of Adenosine receptor A2a (P29274 whole entry, the tested form may be a part): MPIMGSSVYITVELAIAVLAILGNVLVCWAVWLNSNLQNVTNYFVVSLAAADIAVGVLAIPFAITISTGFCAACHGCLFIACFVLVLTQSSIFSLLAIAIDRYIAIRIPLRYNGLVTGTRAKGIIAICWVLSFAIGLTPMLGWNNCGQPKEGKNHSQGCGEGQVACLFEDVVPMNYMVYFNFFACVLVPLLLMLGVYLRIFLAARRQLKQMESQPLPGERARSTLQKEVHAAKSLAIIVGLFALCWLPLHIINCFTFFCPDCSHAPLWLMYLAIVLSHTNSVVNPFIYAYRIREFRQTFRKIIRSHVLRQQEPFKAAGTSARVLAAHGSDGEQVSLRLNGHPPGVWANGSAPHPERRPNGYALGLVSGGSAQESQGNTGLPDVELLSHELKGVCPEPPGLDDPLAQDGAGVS

Another experiment has as its target T1, Adenosine receptor A2b (Homo sapiens, UniProt P29275).
T1 sequence (P29275 whole entry): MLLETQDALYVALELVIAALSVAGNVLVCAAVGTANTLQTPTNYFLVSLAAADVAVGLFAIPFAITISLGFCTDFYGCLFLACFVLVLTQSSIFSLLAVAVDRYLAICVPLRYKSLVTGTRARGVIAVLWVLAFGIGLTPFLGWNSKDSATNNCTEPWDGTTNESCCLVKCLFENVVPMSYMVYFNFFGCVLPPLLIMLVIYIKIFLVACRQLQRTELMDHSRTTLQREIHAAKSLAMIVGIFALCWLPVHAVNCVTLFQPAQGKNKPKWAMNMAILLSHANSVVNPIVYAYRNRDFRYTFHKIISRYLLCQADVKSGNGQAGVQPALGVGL
As to the kind of experiment: Antagonist activity at human adenosine A2B receptor expressed in CHO cells assessed as NECA-induced adenylate cyclase activity. In kind it is functional, cell-based. Summed up: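 Membranes from stably transfected CHO cells made with a single high-speed spin of the homogenate. Incubated 20 min with about 150 000 cpm [α-³²P]ATP in mixture lacking EDTA and NaCl. IC50 taken from concentration-dependent inhibition of NECA-stimulated adenylyl cyclase using Hill equation.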

A short description of experiment [1]: Selectivity ratio of Ki for human adenosine A2A receptor expressed in CHO cell membrane to Ki for human adenosine A3 receptor expressed in CHO cell membrane. In kind it is cell-based.
The target of another experiment is T2, Adenosine receptor A3 (Homo sapiens, UniProt P0DMS8).
T2 sequence (P0DMS8 whole entry): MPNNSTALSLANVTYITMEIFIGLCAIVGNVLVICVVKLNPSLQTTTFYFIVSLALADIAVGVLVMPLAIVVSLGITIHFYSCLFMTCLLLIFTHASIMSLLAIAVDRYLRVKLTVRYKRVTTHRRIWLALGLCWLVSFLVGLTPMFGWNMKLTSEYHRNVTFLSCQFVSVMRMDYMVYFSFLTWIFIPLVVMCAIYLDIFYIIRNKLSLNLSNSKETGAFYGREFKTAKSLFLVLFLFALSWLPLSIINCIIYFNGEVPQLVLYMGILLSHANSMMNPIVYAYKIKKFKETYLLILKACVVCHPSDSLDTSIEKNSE
As to the kind of experiment: Displacement of [3H]NECA from human adenosine A3 receptor expressed in CHO cell membrane. In kind it is cell membranes. Summed up: as §1
Background: Loss of bound radioactivity is the signal in a displacement assay; it reports binding, not function.

Another experiment has as its target T3, Adenosine receptor A1 (Homo sapiens, UniProt P30542).
T3 sequence (P30542 whole entry): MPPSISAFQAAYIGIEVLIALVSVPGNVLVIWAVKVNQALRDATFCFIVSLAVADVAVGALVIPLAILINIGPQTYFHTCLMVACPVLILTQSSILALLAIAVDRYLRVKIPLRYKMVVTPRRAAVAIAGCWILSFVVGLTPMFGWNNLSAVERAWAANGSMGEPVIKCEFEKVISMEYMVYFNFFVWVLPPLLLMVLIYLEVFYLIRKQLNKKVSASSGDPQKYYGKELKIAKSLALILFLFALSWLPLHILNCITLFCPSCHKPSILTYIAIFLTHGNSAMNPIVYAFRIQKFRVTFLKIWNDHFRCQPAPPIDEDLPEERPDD
Briefly: Displacement of [3H]CCPA from human adenosine A1 receptor expressed in CHO cell membrane. In kind it is cell membranes. In a few lines:
as §1

Experiment [2] is described as follows: Selectivity ratio of Ki for human adenosine A1 receptor expressed in CHO cell membrane to Ki for human adenosine A2A receptor expressed in CHO cell membrane. In kind it is cell-based.
In experiment [3] the target is Adenosine receptors; A1 & A3 (Homo sapiens) (UniProt P30542+P0DMS8). Briefly: Selectivity ratio of Ki for human adenosine A1 receptor expressed in CHO cell membrane to Ki for human adenosine A3 receptor expressed in CHO cell membrane. In kind it is cell-based.

Bounds are passed on as bounds.

Take `Cn1cc2c(nc(NCc3ccc(-c4ccccc4)cc3)n3nc(-c4ccco4)nc23)n1`: the Ki was 0.593 µM at Adenosine receptor A2a, over 10 µM at Adenosine receptor A2b, 0.187 µM on Adenosine receptor A3 and 17.5 µM at Adenosine receptor A1. Also, the Ratio Ki is 3.17 in experiment [1], 29.5 in experiment [2] and 93.6 in experiment [3].

As for `CN(c1nc2nn(C)cc2c2nc(-c3ccco3)nn12)C1CCCCC1`, the inhibition constant (Ki) was 2.73 µM at Adenosine receptor A2a, over 10 µM at Adenosine receptor A2b, 0.0327 µM at Adenosine receptor A3 and 1.02 µM at Adenosine receptor A1. For the same compound, the Ratio Ki in experiment [1] was 83.5; in experiment [2], 0.37; in experiment [3], 31.2.

In the case of `Cn1cc2c(nc(N(Cc3ccccc3)Cc3ccccc3)n3nc(-c4ccco4)nc23)n1`, the inhibitory constant (Ki) is 1.15 µM on Adenosine receptor A2a, over 10 µM on Adenosine receptor A2b, 0.404 µM at Adenosine receptor A3 and 0.711 µM on Adenosine receptor A1. The Ratio Ki came to 2.85 in experiment [1], 0.62 in experiment [2] and 1.76 in experiment [3].

Regarding `C[C@H](Nc1nc2nn(C)cc2c2nc(-c3ccco3)nn12)c1ccccc1`, the Ki on Adenosine receptor A2a turned out to be 0.0552 µM; at Adenosine receptor A2b it was 5.29 µM; on Adenosine receptor A3 it was 0.0003 µM; on Adenosine receptor A1, 0.338 µM. Moreover, the Ratio Ki in experiment [1] was 184; in experiment [2], 6.12; in experiment [3] it was 1130.

Consider `Cn1cc2c(nc(NC3CCCCC3)n3nc(-c4ccco4)nc23)n1`, for which the Ki on Adenosine receptor A2a is 0.233 µM; on Adenosine receptor A2b, 6.32 µM; at Adenosine receptor A3 it was 0.00857 µM; at Adenosine receptor A1, 0.166 µM. Besides, the Ratio Ki in experiment [1] turned out to be 27.2; in experiment [2], 0.71; in experiment [3] it was 19.4.

Consider `Cn1cc2c(nc(NC3CCC3)n3nc(-c4ccco4)nc23)n1`, for which the Ki at Adenosine receptor A2a is 0.0839 µM; on Adenosine receptor A2b, 1.11 µM; on Adenosine receptor A3, 0.0176 µM; at Adenosine receptor A1 it was 0.169 µM. Moreover, the Ratio Ki in experiment [1] was determined as 4.77; in experiment [2] it was 2.01; in experiment [3], 9.6.

As to `Cn1cc2c(nc(NC3CCCCCCC3)n3nc(-c4ccco4)nc23)n1`, the Ki at Adenosine receptor A2a was 0.279 µM; on Adenosine receptor A2b, over 10 µM; at Adenosine receptor A3 it was 0.0155 µM; at Adenosine receptor A1, 0.484 µM. Moreover, the Ratio Ki in experiment [1] stood at 18; in experiment [2] it was 1.73; in experiment [3] it was 31.2.

As to `Cn1cc2c(nc(NCCc3ccccc3)n3nc(-c4ccco4)nc23)n1`, the Ki was determined as 0.0461 µM on Adenosine receptor A2a, 2.79 µM on Adenosine receptor A2b, 0.0528 µM on Adenosine receptor A3 and 0.733 µM at Adenosine receptor A1. Besides, the Ratio Ki in experiment [1] came to 0.87; in experiment [2] it was 15.9; in experiment [3], 13.9.

Take `Cn1cc2c(nc(NC(CO)CO)n3nc(-c4ccco4)nc23)n1`: the Ki on Adenosine receptor A2a was 0.597 µM; on Adenosine receptor A2b, over 10 µM; at Adenosine receptor A3, 0.536 µM; on Adenosine receptor A1, 0.639 µM. Besides, the values for the Ratio Ki in experiment [1], in experiment [2] and in experiment [3] were 1.11, 1.07 and 1.19, respectively.

As for `C[C@@H](Nc1nc2nn(C)cc2c2nc(-c3ccco3)nn12)c1ccccc1`, the Ki on Adenosine receptor A2a was determined as 0.0382 µM; on Adenosine receptor A2b, 12.2 µM; at Adenosine receptor A3, 0.00371 µM; at Adenosine receptor A1, 0.945 µM. The Ratio Ki in experiment [1] was determined as 10.3; in experiment [2] it was 24.7; in experiment [3], 255.

For `Cn1cc2c(nc(N3CCOCC3)n3nc(-c4ccco4)nc23)n1`, the Ki was 1.67 µM on Adenosine receptor A2a, over 10 µM on Adenosine receptor A2b, 0.514 µM at Adenosine receptor A3 and 2.42 µM at Adenosine receptor A1. Besides, the Ratio Ki in experiment [1] came out at 3.25; in experiment [2], 1.45; in experiment [3], 4.71.

As to `Cc1ccc(CNc2nc3nn(C)cc3c3nc(-c4ccco4)nn23)cc1`, the Ki at Adenosine receptor A2a turned out to be 0.117 µM; at Adenosine receptor A2b, 3.94 µM; at Adenosine receptor A3 it was 0.00107 µM; on Adenosine receptor A1, 0.538 µM. Moreover, the Ratio Ki in experiment [1] amounted to 109; in experiment [2], 4.6; in experiment [3] it was 503.

For the compound `CCN(CC)c1nc2nn(C)cc2c2nc(-c3ccco3)nn12`, the Ki on Adenosine receptor A2a was 0.798 µM; at Adenosine receptor A2b, over 10 µM; at Adenosine receptor A3, 0.0963 µM; on Adenosine receptor A1, 1.45 µM. Also, the Ratio Ki in experiment [1] worked out at 8.29; in experiment [2] it was 1.82; in experiment [3] it was 15.1.

In the case of `CCCCC(CC)CNc1nc2nn(C)cc2c2nc(-c3ccco3)nn12` (stereo unspecified), the inhibition constant (Ki) was 0.512 µM at Adenosine receptor A2a, over 10 µM on Adenosine receptor A2b, 0.00382 µM at Adenosine receptor A3 and 0.605 µM on Adenosine receptor A1. For the same compound, the Ratio Ki came to 134 in experiment [1], 1.18 in experiment [2] and 158 in experiment [3].

Consider `CCCCCNc1nc2nn(C)cc2c2nc(-c3ccco3)nn12`, for which the Ki at Adenosine receptor A2a was determined as 0.168 µM; at Adenosine receptor A2b it was 3.98 µM; at Adenosine receptor A3 it was 0.0146 µM; at Adenosine receptor A1, 0.481 µM. Moreover, the Ratio Ki in experiment [1] was found to be 11.5; in experiment [2] it was 2.86; in experiment [3], 32.9.

As to `COc1ccc(CCNc2nc3nn(C)cc3c3nc(-c4ccco4)nn23)cc1OC`, the Ki on Adenosine receptor A2a was 0.0925 µM; on Adenosine receptor A2b it was 3.88 µM; on Adenosine receptor A3, 0.0376 µM; at Adenosine receptor A1 it was 1.58 µM. Further, the Ratio Ki was found to be 2.46 in experiment [1], 17.1 in experiment [2] and 42 in experiment [3].

`COCCNc1nc2nn(C)cc2c2nc(-c3ccco3)nn12`: the Ki on Adenosine receptor A2a is 0.407 µM; at Adenosine receptor A2b, over 10 µM; on Adenosine receptor A3, 0.246 µM; at Adenosine receptor A1, 2.4 µM. The values for the Ratio Ki in experiment [1], in experiment [2] and in experiment [3] were 1.65, 5.9 and 9.76, respectively.

On to `CN(C)c1nc2nn(C)cc2c2nc(-c3ccco3)nn12`, for which the Ki was 1.03 µM on Adenosine receptor A2a, over 10 µM at Adenosine receptor A2b, 0.394 µM on Adenosine receptor A3 and 4.76 µM at Adenosine receptor A1. The Ratio Ki in experiment [1] stood at 2.61; in experiment [2] it was 4.62; in experiment [3] it was 12.1.

As for `Cn1cc2c(nc(NCc3ccc(F)cc3)n3nc(-c4ccco4)nc23)n1`, the inhibitory constant (Ki) on Adenosine receptor A2a amounted to 0.0875 µM; at Adenosine receptor A2b, 3.18 µM; on Adenosine receptor A3, 0.00493 µM; on Adenosine receptor A1, 0.823 µM. Also, the Ratio Ki in experiment [1] amounted to 17.8; in experiment [2], 9.41; in experiment [3], 167.

Consider `COc1ccc(CNc2nc3nn(C)cc3c3nc(-c4ccco4)nn23)cc1OC`, for which the Ki on Adenosine receptor A2a was 0.0641 µM; at Adenosine receptor A2b it was over 3 µM; at Adenosine receptor A3 it was 0.0211 µM; on Adenosine receptor A1, 2.72 µM. In addition, the Ratio Ki in experiment [1] was found to be 3.04; in experiment [2], 42.3; in experiment [3], 129.

For the compound `CC[C@@H](C)Nc1nc2nn(C)cc2c2nc(-c3ccco3)nn12`, the Ki on Adenosine receptor A2a stood at 0.272 µM; on Adenosine receptor A2b, 4.81 µM; on Adenosine receptor A3, 0.00593 µM; on Adenosine receptor A1, 0.165 µM. Also, the Ratio Ki came to 45.9 in experiment [1], 0.61 in experiment [2] and 27.8 in experiment [3].

Take `Cn1cc2c(nc(NC3CC3)n3nc(-c4ccco4)nc23)n1`: the Ki on Adenosine receptor A2a was determined as 0.113 µM; at Adenosine receptor A2b it was 1.75 µM; on Adenosine receptor A3 it was 0.0693 µM; on Adenosine receptor A1, 0.208 µM. For the same compound, the Ratio Ki is 1.63 in experiment [1], 1.84 in experiment [2] and 3 in experiment [3].

As to `CCCCCN(CCCCC)c1nc2nn(C)cc2c2nc(-c3ccco3)nn12`, the Ki at Adenosine receptor A2a is 7.49 µM; on Adenosine receptor A2b, over 10 µM; at Adenosine receptor A3 it was 0.824 µM; on Adenosine receptor A1, 3.33 µM. Besides, the Ratio Ki in experiment [1] was found to be 9.09; in experiment [2], 0.44; in experiment [3], 4.04.
